Measured values: ChEMBL document CHEMBL1126621 (J Med Chem, 1993)
Values belong to the molecule of their own block, whether it stands above or below them. Bridge positions count the residues as written; N and C are the ends. Square brackets hold non-standard residues; d marks the D form. Peptide text beside a SMILES is read from it. Pen = CC(C)(S)[C@H](N)C(=O)O

Assays:
[1] = target: Delta-type opioid receptor (Mus musculus, UniProt P32300); assay: Inhibition of delta-selective antagonist binding to opioid receptor of mouse vas dferens
How it was run: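 Mouse vas deferens at 500 mg tension in Mg-free Krebs, 37 °C, 95% O2/5% CO2. Field-stimulated with 2-ms supramaximal pulses; isometric contractions recorded. Cumulative concentration-response. At least 2 assays in duplicate.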

[2] = target: Mu-type opioid receptor (Cavia porcellus, UniProt P97266); assay: Inhibition of [3H]PL-17 binding to mu opioid receptor of guinea pig brain homogenate
[3] = target: T1, Kappa-type opioid receptor (Cavia porcellus, UniProt P41144); assay: (§1) Inhibition of [3H]U-69593 binding to kappa opioid receptor of guinea pig brain homogenate
How it was run: (§2)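 Adult male Hartley guinea pig whole-brain membranes in 50 mM Tris-HCl pH 7.4, preincubated 25 °C 30 min to strip endogenous peptides. Assay buffer: Tris with BSA, bestatin, bacitracin, captopril, PMSF. Ten concentrations over 800-fold range, duplicate tubes. 10 μM naltrexone defined nonspecific binding. 25 °C for 3 h, then PEI-treated GF/B filtration and scintillation counting. One/two-site nonlinear regression or logistic fit. ≥3 independent runs, mean ± SEM.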

[4] = Relative affinity for delta and kappa opioid receptors of guinea pig brain homogenate; details: Cavia porcellus
[5] = target: T1, Kappa-type opioid receptor; assay: as §1; remark: listed apart in the source
How it was run: as §2, with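 “PMSF. Radioligand: [3H]DPDPE 1.0 nM (δ) or [3H]U-69,593 0.75 nM (κ).” for “PMSF.”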

Delta-type opioid receptor, sequence (P32300 whole entry): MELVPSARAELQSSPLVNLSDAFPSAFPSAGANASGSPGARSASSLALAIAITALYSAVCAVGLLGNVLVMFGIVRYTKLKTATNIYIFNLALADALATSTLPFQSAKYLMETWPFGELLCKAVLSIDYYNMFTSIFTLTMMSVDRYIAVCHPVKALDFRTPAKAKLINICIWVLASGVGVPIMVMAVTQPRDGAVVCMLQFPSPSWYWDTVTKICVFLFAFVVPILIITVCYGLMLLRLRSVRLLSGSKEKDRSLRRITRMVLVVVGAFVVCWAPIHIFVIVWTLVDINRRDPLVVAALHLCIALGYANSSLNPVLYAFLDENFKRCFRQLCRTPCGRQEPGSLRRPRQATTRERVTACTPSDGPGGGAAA
T1 sequence (P41144 whole entry): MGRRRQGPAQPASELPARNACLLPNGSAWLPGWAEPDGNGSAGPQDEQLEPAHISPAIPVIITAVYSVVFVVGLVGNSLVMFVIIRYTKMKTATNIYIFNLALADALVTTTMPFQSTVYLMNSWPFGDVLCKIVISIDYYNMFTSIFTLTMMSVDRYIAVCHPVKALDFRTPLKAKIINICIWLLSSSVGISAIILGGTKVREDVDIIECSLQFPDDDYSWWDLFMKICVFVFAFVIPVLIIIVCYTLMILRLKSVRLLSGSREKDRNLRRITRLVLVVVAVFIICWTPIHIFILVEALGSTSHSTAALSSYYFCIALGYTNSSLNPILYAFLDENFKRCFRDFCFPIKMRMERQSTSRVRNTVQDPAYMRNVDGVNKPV
Mu-type opioid receptor, sequence (P97266 whole entry): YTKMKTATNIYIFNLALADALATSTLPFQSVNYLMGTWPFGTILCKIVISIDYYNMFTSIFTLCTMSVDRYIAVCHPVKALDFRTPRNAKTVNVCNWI

SMILES: CC[C@H](C)[C@@H]1NC(=O)[C@H](CCCN=C(N)N)NC(=O)[C@H](CCCN=C(N)N)NC(=O)[C@@H](NC(=O)[C@H](Cc2ccccc2)NC(=O)CNC(=O)CNC(=O)[C@@H](N)Cc2ccc(O)cc2)C(C)(C)SSC[C@@H](C(N)=O)NC(=O)[C@@H]2CCCN2C(=O)[C@H](CCCN=C(N)N)NC1=O (H-YGGF[Pen]RRIRPC-NH2; disulfide 5-11)
IC50 [1]: > 6000 nM | IC50 [2]: 1.26 nM | IC50 [3]: 0.522 nM

SMILES: CC[C@H](C)[C@@H]1NC(=O)[C@@H](CCCN=C(N)N)NC(=O)[C@H](CCCN=C(N)N)NC(=O)[C@H](NC(=O)[C@H](Cc2ccccc2)NC(=O)CNC(=O)CNC(=O)[C@@H](N)Cc2ccc(O)cc2)CSSC[C@H](C(=O)N[C@@H](CCCCN)C(=O)O)NC(=O)[C@@H](CCCN=C(N)N)NC1=O
Selectivity [4]: 139

SMILES: CC(C)C[C@H](NC(=O)[C@H](Cc1ccccc1)NC(=O)CNC(=O)CNC(=O)[C@@H](N)Cc1ccc(O)cc1)C(=O)N[C@@H](CCCN=C(N)N)C(=O)N[C@@H](CCCN=C(N)N)C(=O)N[C@@H]1CSSC[C@@H](C(=O)N[C@@H](CCCCN)C(=O)O)NC(=O)[C@@H](CCCCN)NC(=O)[C@@H]2CCCN2C(=O)[C@@H](CCCN=C(N)N)NC1=O
Selectivity [4]: 56

SMILES: CC[C@H](C)[C@@H]1NC(=O)[C@H](CCCNC(=N)N)NC(=O)[C@H](CCCNC(=N)N)NC(=O)[C@@H](NC(=O)[C@H](Cc2ccccc2)NC(=O)CNC(=O)CNC(=O)[C@@H](N)Cc2ccccc2)CSSC[C@@H](C(N)=O)NC(=O)[C@@H]2CCCN2C(=O)[C@H](CCCNC(=N)N)NC1=O (H-FGGFCRRIRPC-NH2; disulfide 5-11)
IC50 [1]: > 3000 nM | IC50 [2]: 61.2 nM | IC50 [3]: 15.1 nM

SMILES: CC[C@H](C)[C@@H]1NC(=O)[C@H](CCCN=C(N)N)NC(=O)[C@H](CCCN=C(N)N)NC(=O)[C@@H](NC(=O)[C@H](Cc2ccccc2)NC(=O)CNC(=O)CNC(=O)[C@@H](N)Cc2ccc(O)cc2)CSSC[C@@H](C(=O)N[C@@H](CCCCN)C(N)=O)NC(=O)[C@H](CCCN=C(N)N)NC1=O (H-YGGFCRRIRCK-NH2; disulfide 5-10)
IC50 [1]: > 3000 nM | IC50 [2]: 4.26 nM | IC50 [3]: 0.593 nM

SMILES: CC(C)C[C@H](NC(=O)[C@H](Cc1ccccc1)NC(=O)CNC(=O)CNC(=O)[C@@H](N)Cc1ccc(O)cc1)C(=O)N[C@@H](CCCN=C(N)N)C(=O)N[C@@H](CCCN=C(N)N)C(=O)N[C@H]1CSSC[C@H](C(=O)O)NC(=O)[C@@H](CC(C)C)NC(=O)[C@H](CCCCN)NC(=O)[C@H]2CCCN2C(=O)[C@H](CCCN=C(N)N)NC1=O
Selectivity [4]: 55

SMILES: CC[C@H](C)[C@@H]1NC(=O)[C@H](CCCN=C(N)N)NC(=O)[C@H](CCCN=C(N)N)NC(=O)[C@@H](NC(=O)[C@H](Cc2ccccc2)NC(=O)CNC(=O)CNC(=O)[C@@H](N)Cc2ccc(O)cc2)CSSC[C@@H](C(=O)N[C@@H](CCCN=C(N)N)C(=O)N[C@@H](CCCCN)C(N)=O)NC1=O (H-YGGFCRRICRK-NH2; disulfide 5-9)
IC50 [1]: 6260 nM | IC50 [5]: 0.42 nM | IC50 [2]: 5.81 nM

SMILES: CC[C@H](C)[C@H]1NC(=O)[C@H](CCCN=C(N)N)NC(=O)[C@@H](CCCN=C(N)N)NC(=O)[C@H](NC(=O)[C@H](Cc2ccccc2)NC(=O)CNC(=O)CNC(=O)[C@@H](N)Cc2ccc(O)cc2)CSSC[C@H](C(=O)N2CCC[C@@H]2C(=O)N[C@H](CCCCN)C(=O)O)NC1=O
Selectivity [4]: 36

SMILES: CC[C@H](C)[C@@H]1NC(=O)[C@H](CCCNC(=N)N)NC(=O)[C@@H](NC(=O)[C@H](CC(C)C)NC(=O)[C@H](Cc2ccccc2)NC(=O)CNC(=O)CNC(=O)[C@@H](N)Cc2ccc(O)cc2)CSSC[C@@H](C(=O)N[C@@H](CCCCN)C(N)=O)NC(=O)[C@H](CCCNC(=N)N)NC1=O (H-YGGFLCRIRCK-NH2; disulfide 6-10)
IC50 [1]: 92.6 nM | IC50 [2]: 0.091 nM | IC50 [3]: 0.047 nM

SMILES: CC[C@H](C)[C@H]1NC(=O)[C@H](CCCN=C(N)N)NC(=O)[C@@H](CCCN=C(N)N)NC(=O)[C@H](NC(=O)[C@H](Cc2ccccc2)NC(=O)CNC(=O)[C@@H](C)NC(=O)[C@@H](N)Cc2ccc(O)cc2)CSSC[C@H](C(=O)O)NC(=O)[C@H]2CCCN2C(=O)[C@H](CCCN=C(N)N)NC1=O
Selectivity [4]: 1.3

Selectivity [4]: 46
SMILES: CC[C@H](C)[C@H]1NC(=O)[C@H](CCCN=C(N)N)NC(=O)[C@@H](CCCN=C(N)N)NC(=O)[C@H](NC(=O)[C@H](Cc2ccccc2)NC(=O)CNC(=O)CNC(=O)[C@@H](N)Cc2ccc(O)cc2)CSSC[C@H](C(=O)O)NC(=O)[C@@H](CC(C)C)NC(=O)[C@H](CCCCN)NC(=O)C2CCCN2C(=O)[C@H](CCCN=C(N)N)NC1=O (stereo in doubt)

SMILES: CC[C@H](C)[C@H]1NC(=O)[C@H](CCCN=C(N)N)NC(=O)[C@@H](CCCN=C(N)N)NC(=O)[C@H](NC(=O)[C@H](Cc2ccccc2)NC(=O)CNC(=O)CNC(=O)[C@@H](N)Cc2ccccc2)CSSC[C@H](C(=O)O)NC(=O)[C@H]2CCCN2C(=O)[C@H](CCCN=C(N)N)NC1=O
Selectivity [4]: 26

SMILES: CC[C@H](C)[C@H]1NC(=O)[C@H](CCCN=C(N)N)NC(=O)[C@@H](CCCN=C(N)N)NC(=O)[C@H](NC(=O)[C@H](Cc2ccccc2)NC(=O)CNC(=O)CNC(=O)[C@@H](N)Cc2ccc(O)cc2)CSSC[C@H](C(=O)N[C@H](CCCN=C(N)N)C(=O)N[C@H](CCCCN)C(=O)O)NC1=O
Selectivity [4]: 43

SMILES: CC(C)C[C@H](NC(=O)[C@H](Cc1ccccc1)NC(=O)CNC(=O)CNC(=O)[C@@H](N)Cc1ccc(O)cc1)C(=O)N[C@@H](CCCN=C(N)N)C(=O)N[C@@H](CCCN=C(N)N)C(=O)N[C@H]1CSSC[C@H](C(N)=O)NC(=O)[C@H](CC(C)C)NC(=O)[C@H](CCCCN)NC(=O)[C@@H]2CCCN2C(=O)[C@H](CCCN=C(N)N)NC1=O
IC50 [1]: 9.17 nM | IC50 [2]: 0.38 nM | IC50 [3]: 0.035 nM

SMILES: CC[C@H](C)[C@@H]1NC(=O)[C@H](CCCNC(=N)N)NC(=O)[C@H](CCCNC(=N)N)NC(=O)[C@@H](NC(=O)[C@H](Cc2ccccc2)NC(=O)CNC(=O)CNC(=O)[C@@H](N)Cc2ccc(O)cc2)CSSC[C@@H](C(N)=O)NC(=O)[C@H](CC(C)C)NC(=O)[C@H](CCCCN)NC(=O)[C@H]2CCCN2C(=O)[C@H](CCCNC(=N)N)NC1=O
IC50 [1]: 4100 nM | IC50 [2]: 2.48 nM | IC50 [3]: 0.21 nM

SMILES: CC[C@H](C)[C@H]1NC(=O)[C@H](CCCN=C(N)N)NC(=O)[C@@H](NC(=O)[C@H](CC(C)C)NC(=O)[C@H](Cc2ccccc2)NC(=O)CNC(=O)CNC(=O)[C@@H](N)Cc2ccc(O)cc2)CSSC[C@@H](C(=O)N[C@@H](CCCCN)C(=O)O)NC(=O)[C@H](CCCN=C(N)N)NC1=O
Selectivity [4]: 10

SMILES: CC(C)C[C@H](NC(=O)[C@H](Cc1ccccc1)NC(=O)CNC(=O)CNC(=O)[C@@H](N)Cc1ccc(O)cc1)C(=O)N[C@@H](CCCNC(=N)N)C(=O)N[C@@H](CCCNC(=N)N)C(=O)N[C@@H]1CSSC[C@H](C(=O)N[C@@H](CCCCN)C(N)=O)NC(=O)[C@H](CCCCN)NC(=O)[C@@H]2CCCN2C(=O)[C@H](CCCNC(=N)N)NC1=O
IC50 [1]: 25.3 nM | IC50 [2]: 0.674 nM | IC50 [3]: 0.116 nM

SMILES: CC[C@H](C)[C@@H]1NC(=O)[C@H](CCCN=C(N)N)NC(=O)[C@H](CCCN=C(N)N)NC(=O)[C@@H](NC(=O)[C@H](Cc2ccccc2)NC(=O)CNC(=O)CNC(=O)[C@@H](N)Cc2ccc(O)cc2)CSSC[C@@H](C(=O)N2CCC[C@H]2C(=O)N[C@@H](CCCCN)C(N)=O)NC1=O (H-YGGFCRRICPK-NH2; disulfide 5-9)
IC50 [1]: > 3000 nM | IC50 [2]: 6.43 nM | IC50 [3]: 0.868 nM

SMILES: CC[C@H](C)[C@H]1NC(=O)[C@H](CCCN=C(N)N)NC(=O)[C@@H](CCCN=C(N)N)NC(=O)[C@H](NC(=O)[C@H](Cc2ccccc2)NC(=O)CNC(=O)CNC(=O)[C@@H](N)Cc2ccc(O)cc2)C(C)(C)SSC[C@H](C(=O)O)NC(=O)[C@H]2CCCN2C(=O)[C@H](CCCN=C(N)N)NC1=O
Selectivity [4]: 165

SMILES: CC[C@H](C)[C@@H]1NC(=O)[C@H](CCCN=C(N)N)NC(=O)[C@H](CCCN=C(N)N)NC(=O)[C@@H](NC(=O)[C@H](Cc2ccccc2)NC(=O)CNC(=O)[C@@H](C)NC(=O)[C@@H](N)Cc2ccc(O)cc2)CSSC[C@@H](C(N)=O)NC(=O)[C@@H]2CCCN2C(=O)[C@H](CCCN=C(N)N)NC1=O
IC50 [1]: > 6000 nM | IC50 [2]: 9.69 nM | IC50 [3]: 81.2 nM
